From paper PMC10751876 (Current research in chemical biology, 2023)

Columns and labels:
TbBdf3 [1] = biological target: T1, TbBdf3 (Trypanosoma brucei brucei, UniProt Q383S2); test: SPR binding to TbBdf3; parameters: species or system T. brucei; settings: for Rmax: TbBdf3, SPR fit, (locked) = as printed
T1 sequence (Q383S2 1-221): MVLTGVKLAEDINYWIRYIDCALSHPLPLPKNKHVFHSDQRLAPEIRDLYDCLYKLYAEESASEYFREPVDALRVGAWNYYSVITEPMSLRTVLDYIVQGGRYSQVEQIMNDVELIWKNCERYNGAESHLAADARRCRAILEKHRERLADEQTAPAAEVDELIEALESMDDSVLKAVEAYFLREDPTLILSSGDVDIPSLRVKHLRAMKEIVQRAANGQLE
How it was run: (§1)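 Purified His6-tagged bromodomain protein was labelled with DBCO-PEG4-NHS ester (3-fold molar excess, 2 h, room temperature), quenched with ethanolamine, and coupled to an azide chip at pH 4.0 (~6000 RU). Run in duplicate, standard error.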

TbBdf2 [2] = biological target: T2, TbBdf2 (Trypanosoma brucei brucei, UniProt Q38AM1); test: SPR binding to TbBdf2; parameters: species or system T. brucei; settings: for Rmax: SPR fit, (locked) = as printed; for Kd: read-out: SPR KD, duplicate, standard error
T2 sequence (Q38AM1 9-123): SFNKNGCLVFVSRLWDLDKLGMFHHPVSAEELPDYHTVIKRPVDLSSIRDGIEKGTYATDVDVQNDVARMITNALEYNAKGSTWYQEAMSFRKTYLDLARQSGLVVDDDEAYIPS
How it was run: as §1

[3] = tested on: EP1/GFP reporter parasites; test: EP1/GFP reporter flow cytometry in bloodstream parasites; assay type: cell-based, T. brucei; settings: for EP1/GFP mean fluorescence intensity: 3 days
How it was run: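 Bloodstream Lister 427 L224 T. brucei (VSG3/BES7-NeoR, VSG2/BES1-PuroR) carrying an EP1/GFP reporter construct, grown in HMI-9 at 37 °C, 5% CO2. Parasites were treated 2 or 3 days, with DMSO as vehicle control. GFP mean fluorescence intensity was read by flow cytometry. Three biological replicates, SD shown; two-tailed unpaired t-test against DMSO.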

hBRD4 [4] = biological target: T3, hBRD4 (Homo sapiens, UniProt O60885); test: SPR binding to hBRD4; settings: for Rmax: hBRD4, SPR fit, (locked) = as printed
hBRD4 [5] = biological target: T3, hBRD4; test: ITC binding to hBRD4
TbBdf3 [6] = biological target: T1, TbBdf3; test: ITC binding to TbBdf3; parameters: species or system T. brucei
How it was run: (§2)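 ITC at 15 °C. His6-tagged bromodomain protein was dialysed against 20 mM HEPES pH 7.5, 150 mM NaCl, 0.5 mM TCEP, 1% DMSO. Typically 2.0 mM protein was injected in 2–3 μL increments into 200 μM ligand in the cell. Baseline-corrected isotherms were fitted. Each titration was run at least twice; reported values come from single experiments with fit error.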

TbBdf2 [7] = biological target: T2, TbBdf2; test: ITC binding to TbBdf2; parameters: species or system T. brucei; settings: 15 °C; n set to 1.0; single experiment, error of the fit
How it was run: as §2

[8] = tested on: bloodstream T. brucei parasites; test: Growth inhibition of bloodstream parasites; assay type: cell-based; settings: Trypanosoma brucei, 48 h, read-out: GEC50 growth inhibition
How it was run: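 Lister 427 L224 bloodstream parasites were plated at 10,000 cells/ml in HMI-9 across a compound concentration series and grown 48 h at 37 °C, 5% CO2. Cells were then stained with 5 μM Sytox Orange for 15 min at 37 °C and counted by fixed-volume flow cytometry in a live/Sytox-negative gate. Dose-response metrics came from growth-rate-inhibition analysis (GRMetric).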

T. brucei parasites = test: Percent of live cells by forward and side scatter gating; assay type: cell-based; settings: flow cytometry live gate
How it was run: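 Lister 427 L224 bloodstream parasites were cultured in HMI-9 at 37 °C, 5% CO2 and treated 48 h or 72 h at set concentrations, with DMSO controls. Viability is the percentage of cells falling in a live gate set on forward and side scatter by flow cytometry.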

[9] = Solubility at ITC ligand concentration; assay type: physicochemical; settings: at 200 μM, ITC assay
[10] = tested on: bloodstream T. brucei parasites (procyclin protein); test: Procyclin surface protein expression, anti-EP1 flow cytometry; assay type: cell-based; settings: negative control, 3 days

Row | Kd (TbBdf3 [1]) [µM] | Rmax (TbBdf3 [1]) | Rmax (TbBdf2 [2]) | Kd (TbBdf2 [2]) [µM] | Kd (hBRD4 [4]) [µM] | Rmax (hBRD4 [4]) | hBRD4, ITC KD (hBRD4 [5]; 15 °C, n set to 1.0, single experiment, error of the fit) | Kd (TbBdf3 [6]) [µM] | SPR binding to TbBdf3 (TbBdf3 [1]) | TbBdf2, ITC KD (TbBdf2 [7]) | Kd (hBRD4 [5]) [µM] | solubility [9] | Compound | EP1/GFP mean fluorescence intensity ([3]; 20 μM) | EC50 [8] [µM] | EP1/GFP mean fluorescence intensity ([3]; 5 μM) | percentage of live cells compared to DMSO controls (T. brucei parasites) | fold change in EP1/GFP mean fluorescence intensity compared to DMSO ([3]; 20 μM) [fold] | procyclin surface expression [10]
1 | 56 ± 31 | 200 (locked) RU | 200 (locked) RU | 44 ± 31 | 60 ± 26 | 200 (locked) RU | No binding | 22 ± 11 | – | – | – | – | COCCOCCOCCOC(=O)c1ccc(-c2cc3ncc4[nH]c(=O)n([C@H](C)c5ccccn5)c4c3cc2OC)cc1 [AP-09-191, (R)-2-(2-(2-Methoxyethoxy)ethoxy)ethyl 4-(8-methoxy-2-oxo-1-(1-(pyridin-2-yl)ethyl)-2,3-dihydro-1H-imidazo[4,5-c]quinolin-7-yl)benzoate] | increased mean fluorescence intensity of GFP | – | – | – | – | –
2 | 30 ± 21 | 143 ± 51 RU | 85 ± 35 RU | 45 ± 31 | 0.29 ± 0.17 | 135 ± 27 RU | – | 87 ± 21 | weak binding | No binding | 0.68 ± 0.15 | – | COc1cc2c(N[C@H](C)c3ccccn3)c(C(=O)NCCCCCCN)cnc2cc1-c1c(C)noc1C [AP-08-188, N-(6-Aminohexyl)-7-(3,5-dimethylisoxazol-4-yl)-6-methoxy-4-((R)-1-(pyridin-2-yl)ethylamino)quinoline-3-carboxamide] | – | 1.74 ± 0.044 | highest | significantly lower | – | –
3 | 1.43 ± 0.32 | 36.9 ± 1.9 RU | 27.1 ± 1.2 RU | 1.68 ± 0.34 | 6.1 ± 3.6 | 14.2 ± 1.8 RU | – | – | – | – | – | insolubility | COc1cc2c(cc1-c1ccc(C(=O)NCCCCCCCCNC(=O)OC(C)(C)C)cc1)ncc1[nH]c(=O)n([C@H](C)c3ccccn3)c12 [AP-09-008, (R)-tert-Butyl 8-(4-(8-methoxy-2-oxo-1-(1-(pyridin-2-yl)ethyl)-2,3-dihydro-1H-imidazo[4,5-c]quinolin-7-yl)benzamido)octylcarbamate] | – | 1.27 ± 0.046 | strong increase | significantly lower | – | –
4 | – | – | – | – | – | – | – | – | – | – | – | – | NCCCCCCNC(=O)c1ccccc1.O=C(O)C(F)(F)F [AP-08-190, N-(6-aminohexyl)benzamide 2,2,2-trifluoroacetate] | – | – | – | – | 1.2 | Neither DMSO nor the control compound AP-08-190 increased procyclin surface expression
